Test results as given in ChEMBL document CHEMBL3525963, “Tissue distribution and elimination of [14C]apixaban in rats” (Drug Metab Dispos, 2011).

Legend:
Set-up in all cases: dose 5 mg/kg, dosed compound name [14C]-apixaban, route oral
Settings in all cases: in vivo
Adrenal gland [1] = assay: Biodistribution in pregnant Sprague-Dawley rat adrenal gland at 5 mg/kg, po administered as single dose measured after 48 hrs; assay type: ADME, organism-based
How it was run: (§1)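 Fasted pregnant SD rats (n=6, 270-319 g) each received one oral gavage dose of [14C]apixaban, 5 mg/kg (100 μCi/kg), in 0.5% Tween 80/Labrafil. One rat was killed at each of 0.5, 1, 4, 8, 24 and 48 h. Carcasses were frozen in hexane/dry ice, cut into 40 µm sagittal sections, exposed to phosphor plates and quantified against [14C]glucose standards as µg eq/g. LLOQ was 0.037 µg eq/g.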

Harderian gland [2] = assay: Biodistribution in female Sprague-Dawley rat harderian gland at 5 mg/kg, po administered as single dose measured after 72 hrs; assay type: ADME, organism-based
How it was run: (§2)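 Quantitative whole-body autoradiography was run after a single 5 mg/kg (100 μCi/kg) oral gavage to fasted female or pregnant SD rats, one rat per time point. Carcasses were frozen in hexane/dry ice, and 40 µm sagittal sections were dried at −20°C for at least 48 h. Sections were exposed to a phosphor plate alongside [14C]glucose standards (0.001–6.5 µCi/g). Results are µg eq/g, with LLOQ 0.037 µg eq/g.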

Blood = assay: Biodistribution in female Sprague-Dawley rat blood at 5 mg/kg, po administered as single dose measured after 72 hrs; assay type: ADME, organism-based; how it was run: as §2
Rattus norvegicus [3] = assay: Biodistribution in pregnant Sprague-Dawley rat placenta at 5 mg/kg, po administered as single dose measured after 4 hrs; assay type: ADME, organism-based
Rattus norvegicus [4] = assay: Biodistribution in pregnant Sprague-Dawley rat kidney cortex at 5 mg/kg, po administered as single dose measured after 24 hrs; assay type: ADME, organism-based
Adrenal gland [5] = assay: Biodistribution in male Sprague-Dawley rat adrenal gland at 5 mg/kg, po administered as single dose measured after 1 hr; assay type: ADME, organism-based
How it was run: (§3)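 [¹⁴C]Apixaban given by oral gavage at 5 mg/kg (100 μCi/kg) in 0.5% Tween 80 in Labrafil (1.0 mg/mL dosing solution) to rats fasted overnight through 4 h post-dose. One rat per time point; carcass frozen in hexane/dry ice. Quantitative whole-body autoradiography used 40 µm sagittal sections and a phosphor imaging plate calibrated with [¹⁴C]glucose standards (0.001–6.5 μCi/g). Read-out in µg eq apixaban/g; LLOQ 0.037 μg eq/g.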

Rattus norvegicus [6] = assay: Biodistribution in fetal kidney of pregnant Sprague-Dawley rat at 5 mg/kg, po administered as single dose measured after 48 hrs; assay type: ADME, organism-based; how it was run: as §2
Rattus norvegicus [7] = assay: Biodistribution in female Sprague-Dawley rat brown fat at 5 mg/kg, po administered as single dose measured after 1 hr; assay type: ADME, organism-based, Brown adipose tissue
How it was run: (§4)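 [14C]apixaban (20 μCi/mL in dosing solution) in 0.5% Tween 80 in Labrafil given by oral gavage to fasted female rats, 206-213 g, at 100 μCi/kg. One rat per time point was euthanized and snap-frozen. Sagittal 40 µm whole-body sections were read by QWBA phosphor imaging against [14C]glucose standards. Results are in µg eq apixaban/g, with LLOQ 0.037 μg eq/g.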

Liver [8] = assay: Biodistribution in female Sprague-Dawley rat liver at 5 mg/kg, po administered as single dose measured after 24 hrs; assay type: ADME, organism-based; how it was run: as §3
Harderian gland [9] = assay: Biodistribution in female Sprague-Dawley rat harderian gland at 5 mg/kg, po administered as single dose measured after 8 hrs; assay type: ADME, organism-based; how it was run: as §3
Rattus norvegicus [10] = assay: Biodistribution in male Sprague-Dawley rat pituitary gland at 5 mg/kg, po administered as single dose measured after 24 hrs; assay type: ADME, organism-based
How it was run: (§5)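 Fasted male SD rats (225-252 g) each received one oral gavage dose of [14C]apixaban, 5 mg/kg (100 μCi/kg), in 0.5% Tween 80/Labrafil vehicle. One rat was killed per time point, from 0.5 to 168 h. Frozen carcasses were cut into 40 µm sagittal whole-body sections and read by QWBA phosphor imaging against [14C]glucose calibrants. Results are in µg apixaban eq/g; BLQ <0.037 µg eq/g.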

Brain [11] = assay: Biodistribution in pregnant Sprague-Dawley rat brain at 5 mg/kg, po administered as single dose measured after 48 hrs; assay type: ADME, organism-based; how it was run: as §1
Rattus norvegicus [12] = assay: Biodistribution in female Sprague-Dawley rat salivary gland at 5 mg/kg, po administered as single dose measured after 24 hrs; assay type: ADME, organism-based; how it was run: as §2
Rattus norvegicus [13] = assay: Biodistribution in pregnant Sprague-Dawley rat pituitary gland at 5 mg/kg, po administered as single dose measured after 4 hrs; assay type: ADME, organism-based
Heart = assay: Biodistribution in male Sprague-Dawley rat heart at 5 mg/kg, po administered as single dose measured after 72 hrs; assay type: ADME, organism-based; how it was run: as §5
Thymus = assay: Biodistribution in pregnant Sprague-Dawley rat thymus at 5 mg/kg, po administered as single dose measured after 48 hrs; assay type: ADME, organism-based
How it was run: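 Pregnant SD rats (270-319 g) were fasted overnight and given one oral gavage of 5 mg/kg (100 μCi/kg) in 0.5% Tween 80 in Labrafil. One rat was euthanized per time point (0.5, 1, 4, 8, 24, 48 h) and the carcass frozen. 40 µm sagittal sections were phosphor-imaged against [14C]glucose standards and results reported as µg eq/g; LLOQ 0.037 µg eq/g.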

Harderian gland [14] = assay: Biodistribution in pregnant Sprague-Dawley rat harderian gland at 5 mg/kg, po administered as single dose measured after 1 hr; assay type: ADME, organism-based
Brain [15] = assay: Biodistribution in female Sprague-Dawley rat brain at 5 mg/kg, po administered as single dose measured after 0.5 hrs; assay type: ADME, organism-based
How it was run: (§6)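 [14C]Apixaban (1.0 mg/mL, 20 μCi/mL in 0.5% Tween 80 in Labrafil) given as a single oral gavage of 5 mg/kg (100 μCi/kg) to fasted female SD rats, one rat per time point. Carcasses were frozen in hexane/dry ice and cut into 40 µm sagittal sections for QWBA against [14C]glucose standards. Brain radioactivity is reported as µg eq/g, with LLOQ 0.037 µg eq/g.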

Brain [16] = assay: Biodistribution in male Sprague-Dawley rat brain at 5 mg/kg, po administered as single dose measured after 4 hrs; assay type: ADME, organism-based
Brain [17] = assay: Biodistribution in female Sprague-Dawley rat brain at 5 mg/kg, po administered as single dose measured after 24 hrs; assay type: ADME, organism-based; how it was run: as §6
Liver [18] = assay: Biodistribution in male Sprague-Dawley rat liver at 5 mg/kg, po administered as single dose measured after 8 hrs; assay type: ADME, organism-based
How it was run: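 [14C]apixaban (1.0 mg/mL, 20 μCi/mL) in 0.5% Tween 80 in Labrafil, given by oral gavage at 100 μCi/kg to male rats (225-252 g) fasted overnight through 4 h post-dose. One rat per time point. Carcasses frozen in hexane/dry ice and cut into 40 µm sagittal sections. QWBA read on phosphor plates against [14C]glucose standards, reported as µg eq/g. LLOQ 0.037 µg eq/g.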

Pancreas = assay: Biodistribution in female Sprague-Dawley rat pancreas at 5 mg/kg, po administered as single dose measured after 8 hrs; assay type: ADME, organism-based; how it was run: as §3
Rattus norvegicus [19] = assay: Biodistribution in female Sprague-Dawley rat pituitary gland at 5 mg/kg, po administered as single dose measured after 1 hr; assay type: ADME, organism-based; how it was run: as §4
Lung = assay: Biodistribution in female Sprague-Dawley rat lung at 5 mg/kg, po administered as single dose measured after 4 hrs; assay type: ADME, organism-based; how it was run: as §3
Adrenal gland [20] = assay: Biodistribution in male Sprague-Dawley rat adrenal gland at 5 mg/kg, po administered as single dose measured after 72 hrs; assay type: ADME, organism-based; how it was run: as §5
Adrenal gland [21] = assay: Biodistribution in female Sprague-Dawley rat adrenal gland at 5 mg/kg, po administered as single dose measured after 0.5 hrs; assay type: ADME, organism-based; how it was run: as §3

- Radiolabel recovery (Harderian gland [2]): Not detected assumed BLQ
- Radiolabel recovery (Blood): Not detected assumed BLQ
- Radiolabel recovery (Rattus norvegicus [3]): 1.06 ugequiv/g
- Radiolabel recovery (Rattus norvegicus [4]): 0.05 ugequiv/g
- Radiolabel recovery (Adrenal gland [5]): 1.2 ugequiv/g
- Radiolabel recovery (Rattus norvegicus [7]): 0.77 ugequiv/g
- Radiolabel recovery (Liver [8]): < 0.037 ugequiv/g
- Radiolabel recovery (Harderian gland [9]): 0.22 ugequiv/g
- Radiolabel recovery (Rattus norvegicus [10]): Not detected assumed BLQ
- Radiolabel recovery (Brain [11]): Not detected assumed BLQ
- Radiolabel recovery (Rattus norvegicus [12]): Not detected assumed BLQ
- Radiolabel recovery (Rattus norvegicus [13]): 0.75 ugequiv/g
- Radiolabel recovery (Heart): Not detected assumed BLQ
- Radiolabel recovery (Thymus): Not detected assumed BLQ
- Radiolabel recovery (Harderian gland [14]): 1.09 ugequiv/g
- Radiolabel recovery (Brain [15]): < 0.037 ugequiv/g
- Radiolabel recovery (Brain [16]): < 0.037 ugequiv/g
- Radiolabel recovery (Brain [17]): < 0.037 ugequiv/g
- Radiolabel recovery (Liver [18]): 0.39 ugequiv/g
- Radiolabel recovery (Pancreas): 0.19 ugequiv/g
- Radiolabel recovery (Rattus norvegicus [19]): 0.42 ugequiv/g
- Radiolabel recovery (Lung): 0.51 ugequiv/g
- Radiolabel recovery (Adrenal gland [21]): 0.56 ugequiv/g
Structure (SMILES): COc1ccc(-n2nc(C(N)=O)c3c2C(=O)N(c2ccc(N4CCCC[14C]4=O)cc2)CC3)cc1
- Radiolabel recovery (Adrenal gland [1]): Not sampled as not visualised in autoradiograph
- Radiolabel recovery (Rattus norvegicus [6]): Not sampled as not visualised in autoradiograph
- Radiolabel recovery (Adrenal gland [20]): Not sampled as not visualised in autoradiograph
